PAD4 inh – human PAD4 inhibitors, primary screen, biochemical, fluorescence polarization, 1536-well format; Protein-arginine deiminase type-4 (Homo sapiens), Q9UM07; recombinant PAD4, RCA probe fluorescence polarization; inhibition, % at 6.36 µM; 0.41% of 330,000 active;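 active means percent inhibition above a cutoff equal to the mean of all tested compounds plus 3 SD, cut at about 15% in these data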
PME-1 primary – PME-1 inhibitors via competitive probe labeling, primary screen, biochemical, fluorescence polarization, FP-Rh probe, HTS | Protein phosphatase methylesterase 1 (Homo sapiens), Q9Y570 | recombinant PME-1 | 0.53% of 320,000 active | AID 2130, 2009 | inhibition, % at 5.9 µM;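 active means inhibition above the campaign mean of all compounds plus 3 SD, cut at about 26% in these data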;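 further: competitive labeling of PME-1 active site by serine hydrolase directed probe; inhibitors block probe labeling so polarization falls and inhibition rises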
Fam108B counter – mouse Fam108B serine hydrolase inhibitors, primary screen, counter-screen for RBBP9 inhibitor project, biochemical, fluorescence polarization; recombinant Fam108B, FP-Rh probe fluorescence polarization; inhibition, % at 9.51 µM; 0.33% of 300,000 active; AID 1947, 2009;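 active means inhibition above the screen mean inhibition plus 3 SD, computed separately per campaign, cut at about 18% in these data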;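 further: inhibitors lower polarization as less probe binds the enzyme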
RBBP9 inh – human RBBP9 inhibitors, primary screen, biochemical, fluorescence polarization, FP-Rh probe, HTS. Serine hydrolase RBBP9 (Homo sapiens), O75884. 0.2% of 220,000 active. inhibition, % at 7.94 µM. recombinant RBBP9;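 active means inhibition above the campaign mean of all tested compounds plus 3 SD, cut at about 14% in these data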
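Measured by – fluorescence polarization · Test system – RBBP9 protein · Input – 2.5 µM RBBP9 dispensing solution, before mixing · Measure – percent inhibition from mP, scaled between DMSO and no-protein wells · Benchmarks – DMSO-treated enzyme wells and wells lacking RBBP9 · Times – preincubation 30 min plus labeling 45 min at 25 °C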
GSTO1 counter – inhibitors of recombinant GSTO1, primary screen, counter-screen for RBBP9 inhibitor project, biochemical, fluorescence polarization. activity-based probe fluorescence polarization. inhibition, % at 5.96 µM. 1.1% of 300,000 active. AID 1974, 2009;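 active means inhibition above the campaign mean inhibition plus 3 SD, cut at about 35% in these data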
PRMT1 FP inh – PRMT1 methyltransferase inhibitors, primary screen, biochemical, fluorescence polarization; Protein arginine N-methyltransferase 1 (Homo sapiens), Q99873; recombinant PRMT1, activity-based probe fluorescence polarization; inhibition, % at 2.79 µM; 1.3% of 370,000 active; AID 652257, 2013;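 active means inhibition above about 21% made by adding two undisclosed values, limit read from the data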
Target sequence (Q99873 whole entry, looked up): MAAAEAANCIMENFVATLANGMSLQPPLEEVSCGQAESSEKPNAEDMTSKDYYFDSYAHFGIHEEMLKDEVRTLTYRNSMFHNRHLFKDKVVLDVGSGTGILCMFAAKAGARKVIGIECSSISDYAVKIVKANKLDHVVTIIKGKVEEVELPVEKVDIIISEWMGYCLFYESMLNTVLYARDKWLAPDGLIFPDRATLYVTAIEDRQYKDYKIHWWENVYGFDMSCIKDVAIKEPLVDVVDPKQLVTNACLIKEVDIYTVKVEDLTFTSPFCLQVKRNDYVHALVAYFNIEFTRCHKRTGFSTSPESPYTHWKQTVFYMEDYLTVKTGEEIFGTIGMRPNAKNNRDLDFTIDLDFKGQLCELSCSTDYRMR
RBBP9 inh conf – human RBBP9 inhibitors, retest, confirmation, biochemical, fluorescence polarization, FP-Rh probe, triplicate; inhibition, % at 7.94 µM; recombinant RBBP9; shares compounds with RBBP9 inh; 36% of 410 active;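 active means inhibition above the hit cutoff derived for the primary screen, cut at about 15% in these data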
Fam108b inh conf – mouse Fam108b serine hydrolase inhibitors, confirmation, counter-screen for RBBP9 inhibitor project, biochemical, fluorescence polarization, triplicate; shares compounds with Fam108B counter; inhibition, % at 9.51 µM; 44% of 930 active; recombinant Fam108b, FP-Rh probe fluorescence polarization;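 active means inhibition above a limit from the primary screen, the mean over all compounds plus 3 SD, cut at about 19% in these data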;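 further: inhibitors free the probe so polarization falls as inhibition rises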
GSTO1 inh conf – GSTO1 inhibitor hit confirmation, counter-screen for RBBP9 inhibitor project, biochemical, fluorescence polarization, triplicate; recombinant GSTO1, probe fluorescence polarization; 54% of 2,400 active; shares compounds with GSTO1 counter; inhibition, % at 5.96 µM;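 active means inhibition above the primary screen's cutoff, its mean inhibition plus 3 SD, cut at about 35% in these data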;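 further: loss of polarization as inhibitors block binding of rhodamine sulfonate ester activity probe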
Large screens that a line does not name were inactive (follow-up assays come after a bar, where shown). An excerpt weighted towards active compounds, which were near 2.3% of everything screened.

COc1ccc(CCNC(=O)CSc2nc3ccsc3c(=O)n2CC2CCC(C(=O)O)CC2)cc1OC (centres undefined)	none (no result: RBBP9 inh)
O=C(O)COc1ccc(/C=N/n2c(COc3ccccc3)nc3ccccc3c2=O)cc1	none
CCCCOP(=O)(OCCCC)C1(NS(=O)(=O)c2ccccc2)C=CC(=O)c2ccccc21 (centres undefined)	RBBP9 inh 24, GSTO1 counter 50 | RBBP9 inh conf 16 | GSTO1 inh conf inactive
O=C(CCCc1ccccc1)NCCc1ccccc1	none (no result: RBBP9 inh)
O=C(Nc1cccc(Cl)c1)Nc1sccc1-c1nc2ccccc2s1	Fam108B counter 27, RBBP9 inh 15 | RBBP9 inh conf 19 | Fam108b inh conf 20
CC(=O)C(C(C)=O)c1c(Cl)c(O)c(O)c2c(C(=O)c3ccccc3)coc12	RBBP9 inh 26, GSTO1 counter 58, PRMT1 FP inh 79 | RBBP9 inh conf 34 | GSTO1 inh conf inactive
CCc1cc(/C(Cc2ccc3ccccc3n2)=N\O)c(O)cc1O	PME-1 primary 34, Fam108B counter 25, RBBP9 inh 46 | RBBP9 inh conf 50 | Fam108b inh conf 30
C=CCN=c1scc(C)n1/N=C/c1ccc(O)c(O)c1	RBBP9 inh 23, GSTO1 counter 95 | RBBP9 inh conf 24 | GSTO1 inh conf inactive
CC(=O)C(=Nc1ccccc1Cl)NNc1ccc(Cl)cc1	RBBP9 inh 37, GSTO1 counter 40, PRMT1 FP inh 71 | RBBP9 inh conf inactive | GSTO1 inh conf inactive
CCN(CC)S(=O)(=O)c1cccc(C(=O)N/N=C/c2ccc(O)c(O)c2O)c1	RBBP9 inh 18, GSTO1 counter 63, PRMT1 FP inh 27 | RBBP9 inh conf 66 | GSTO1 inh conf inactive
CN(CC(=O)Nc1cccc(F)c1)C(=O)/C=C/c1ccc(S(=O)(=O)N2CCCCCC2)cc1	none (no result: PAD4 inh, PME-1 primary, Fam108B counter, RBBP9 inh, GSTO1 counter)
COc1ccc(-c2cc(-c3c(O)c(OC)c4occc4c3OC)[nH]n2)cc1OC	PME-1 primary 31, Fam108B counter 23, RBBP9 inh 15 | RBBP9 inh conf 53 | Fam108b inh conf inactive
CC1CN(Cc2c(O)ccc3c2oc(=O)c2ccccc23)CC(C)O1 (centres undefined)	RBBP9 inh 19, GSTO1 counter 42 | RBBP9 inh conf 63 | GSTO1 inh conf 46
COc1ccc(N2CCN(C(=O)CCc3c[nH]c4ccccc34)CC2)cc1	none
CCSc1nnc(-c2ccccc2SC)o1	none
O=C(OCc1ccccc1)c1cccnc1Cl	none
CCCn1c(=O)c(Br)cn(-c2ccccc2C)c1=O	none
CNCc1ccccc1Sc1cc(O)ccc1O	RBBP9 inh 18, GSTO1 counter 89, PRMT1 FP inh 58 | RBBP9 inh conf 84 | GSTO1 inh conf 55
CC(C)C1Nc2ccc(C(=O)O)cc2C2C=CCC21 (centres undefined)	none
Oc1ccc(/C=N/Nc2ccnc3cc(Cl)ccc23)cc1O	PME-1 primary 42, Fam108B counter 55, RBBP9 inh 25, GSTO1 counter 38 | RBBP9 inh conf 97 | Fam108b inh conf 34 | GSTO1 inh conf inactive
Cc1ccc(OCCCN2CCOCC2)c([N+](=O)[O-])c1	none
Cc1ccc(NNC(=O)c2ccno2)cc1Cl	none
COC(=O)N/N=C/c1ccc(-c2ccc(Cl)cc2Cl)o1	none

High-throughput results (PubChem BioAssay)
